Rows were chosen to be rich in hits. Some 9.4% of all compounds tested hit in one or more screens of this group.
Lmaj promast – Leishmania major promastigote growth inhibition | Leishmania major promastigotes, resazurin fluorescence viability | inhibition, % at 10 µM | hit rate 9% among 200,000 | AID 1063; in the data active = inhibition above about 50%;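 note: promastigotes grown with compound for 44 hours at 28 °C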
Mdm2 MdmX PPI – inhibitors of human Mdm2/MdmX interaction; inhibition, % at 8 µM; O15151+Q00987; SaOS-2 split-luciferase Mdm2/MdmX complementation, luminescence; hit rate 3% among 330,000;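 active = inhibition of at least 50% at 8 µM in the primary screen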
Target sequence (O15151 whole entry, looked up): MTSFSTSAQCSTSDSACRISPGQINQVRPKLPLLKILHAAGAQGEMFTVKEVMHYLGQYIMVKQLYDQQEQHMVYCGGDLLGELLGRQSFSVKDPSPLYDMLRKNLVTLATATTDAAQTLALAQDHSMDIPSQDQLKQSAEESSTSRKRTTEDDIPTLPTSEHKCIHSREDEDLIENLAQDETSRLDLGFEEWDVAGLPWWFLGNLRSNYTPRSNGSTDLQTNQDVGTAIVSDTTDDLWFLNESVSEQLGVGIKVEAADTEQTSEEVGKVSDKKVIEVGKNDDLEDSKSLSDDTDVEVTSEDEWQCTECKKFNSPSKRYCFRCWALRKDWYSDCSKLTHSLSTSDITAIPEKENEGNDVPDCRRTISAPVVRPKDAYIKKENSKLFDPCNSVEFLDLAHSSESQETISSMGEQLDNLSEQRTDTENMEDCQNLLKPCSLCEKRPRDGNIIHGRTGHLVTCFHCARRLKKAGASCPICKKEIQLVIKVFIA
Target sequence (Q00987 whole entry, looked up): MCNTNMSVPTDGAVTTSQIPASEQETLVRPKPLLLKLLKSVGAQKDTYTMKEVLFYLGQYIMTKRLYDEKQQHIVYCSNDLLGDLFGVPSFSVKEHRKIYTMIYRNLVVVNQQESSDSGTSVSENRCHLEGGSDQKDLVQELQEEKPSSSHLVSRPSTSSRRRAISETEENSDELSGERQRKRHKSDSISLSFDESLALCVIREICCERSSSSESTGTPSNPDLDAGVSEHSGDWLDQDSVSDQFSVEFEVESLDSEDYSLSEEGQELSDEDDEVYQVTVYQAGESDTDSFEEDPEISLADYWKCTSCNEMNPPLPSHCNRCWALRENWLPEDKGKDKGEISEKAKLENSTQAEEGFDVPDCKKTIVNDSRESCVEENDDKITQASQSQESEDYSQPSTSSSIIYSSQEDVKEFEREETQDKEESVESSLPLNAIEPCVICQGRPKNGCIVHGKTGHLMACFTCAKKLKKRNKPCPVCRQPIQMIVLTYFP
T cruzi inh – T. cruzi replication inhibition; T. cruzi beta-gal in NIH3T3, luminescence, 90 h; inhibition, % (test concentration not listed); hit rate 1.4% among 300,000; AID 1885;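 active = mean inhibition across valid replicates above about 55%, limit read from the data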;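 note: signal also drops with host cell toxicity which is not excluded here; 0% = plate median of DMSO wells and 100% = zero luminescence signal; higher percent means less beta-gal luminescence so fewer parasites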
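Incubation – ≥90 h infection period, 3 h prior cell attachment · System – NIH/3T3 fibroblasts plus reporter T. cruzi · Doses – compound pinned at 50 nL/well, DMSO · Read-out basis – percent inhibition of parasite-derived β-gal signal · Signal – luminescent β-galactosidase signal after 60 min lysis · Also added – 5000 T. cruzi trypomastigotes/well · Medium – Low-serum DMEM with 2% FBS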
CSC inhib – cancer stem cell inhibition | cancer stem cell-like cells viability, luminescence | inhibition, % at 7.5 µM | hit rate 1.1% among 300,000 | AID 2717; in the data active = inhibition above about 75%; tested in HMLE shEcad cells
SKKanGAS inh – SKKanGAS growth inhibition | hit rate 1.3% among 300,000 | inhibition, % at 7.5 µM | S. pyogenes SKKanGAS, kanamycin growth, BacTiter-Glo, 6 h;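 active = mean replicate score, as percent of positive control median, at least 50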;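 note: strain carries kanamycin resistance gene driven by streptokinase promoter and grows in 40 µg/ml kanamycin; loss of luminescence reflects streptokinase promoter inhibition or plain growth inhibition; 0% = median of DMSO wells and 100% = positive control at its reference dose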
Beta apoptosis – beta cell apoptosis inhibition | INS-1E cytokine-induced death, ATP luminescence, 48 h; percent of positive-control rescue, neutral wells zero | protection from apoptosis, % (concentration not given with the values) | hit rate 0.8% among 300,000 | AID 435005;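 active = Every replicate reaches about 75%, or at least half do and their mean reaches it too, limit read from the data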;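 note: 0% = cytokine-treated negative control wells and 100% = positive control rescue; higher means more ATP so stronger rescue from cytokine killing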
Mdm2 MdmX conf – human Mdm2/MdmX binding inhibition, confirmed; shares compounds with Mdm2 MdmX PPI; luminescent assay; inhibition, % at 8 µM; hit rate 55% among 10,000; AID 489028; in the data active = inhibition above about 40%
FLuc counter – counter-screen for Mdm2/MdmX inhibitors: full-length luciferase; shares compounds with Mdm2 MdmX PPI; SaOS-2 full-length luciferase counterscreen, luminescence; inhibition, % at 8 µM; hit rate 77% among 6,200;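 active = mean inhibition at 8 µM reaching about 37%, which flags the compound as non-specific, limit read from the data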;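 note: p53-null SaOS-2 cells with luciferase driven by a doxycycline-inducible promoter; compound on cells about two nights before reading with doxycycline added after day one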
* = called active by the depositor.

Results for CCN(CC)CCN(C(=O)/C=C/c1cccs1)c1nc2ccc(C)cc2s1 ?
Mdm2 MdmX PPI: 65.1*; T cruzi inh: 23.6; CSC inhib: -32.8; SKKanGAS inh: 5.0; Beta apoptosis: 20.0; Mdm2 MdmX conf: 19.9

What do the screens show for `Cc1cc2nc(-c3ccc(SCC(=O)Nc4ccc(S(=O)(=O)N5CCCC5)cc4)nc3)[nH]c2cc1C`?
Lmaj promast: 5.0; Mdm2 MdmX PPI: 69.3*; T cruzi inh: 9.6; CSC inhib: 22.2; SKKanGAS inh: 24.4; Beta apoptosis: 7.8; Mdm2 MdmX conf: -7.7

How did COc1ccc(CNC(=O)Cc2csc(Nc3nc(=S)[nH]c4ccccc34)n2)cc1 do in these assays?
Lmaj promast: -5.5; Mdm2 MdmX PPI: 13.5; T cruzi inh: 11.1; CSC inhib: -7.0; SKKanGAS inh: -7.1; Beta apoptosis: 10.7

Results for COc1ccc(-c2csc3nc(-c4cccnc4)nc(Cl)c23)cc1OC ?
Lmaj promast: 53.6*; Mdm2 MdmX PPI: 81.1*; T cruzi inh: -46.7; CSC inhib: 49.8; SKKanGAS inh: 13.7; Beta apoptosis: 19.1; Mdm2 MdmX conf: 30.8

What do the screens show for `COc1ccccc1-c1cc(C(=O)Nc2cc(C)nn2-c2ccccc2)no1`?
Lmaj promast: -4.0; Mdm2 MdmX PPI: 57.0*; T cruzi inh: -0.1; CSC inhib: 39.6; SKKanGAS inh: 4.1; Beta apoptosis: 10.0; Mdm2 MdmX conf: 61.5*; FLuc counter: 45.5*

How did O=C(Cc1cccs1)N/N=C/c1ccccc1 do in these assays?
Mdm2 MdmX PPI: 34.5; T cruzi inh: 2.1; CSC inhib: -2.5; SKKanGAS inh: 13.2; Beta apoptosis: -3.8

Results for Cc1c(Cl)cccc1NC(=O)CCC(=O)N/N=C/c1ccc[nH]1 ?
Lmaj promast: -8.6; Mdm2 MdmX PPI: 55.0*; T cruzi inh: -2.1; CSC inhib: 38.4; SKKanGAS inh: -9.1; Beta apoptosis: -3.6; Mdm2 MdmX conf: 41.3*; FLuc counter: 42.0*

Results for Clc1ccc2c(c1)C(C1=NCCN1)c1ccccc1CS2 (stereo not given) ?
Lmaj promast: 10.0; Mdm2 MdmX PPI: 50.9*; T cruzi inh: -5.5; CSC inhib: 41.2; SKKanGAS inh: 1.7; Beta apoptosis: 6.3; Mdm2 MdmX conf: 52.6*; FLuc counter: 47.5*

Results for Cc1ccccc1N1CCN(C2CCCN(C(=O)c3cc[n+]([O-])cc3)C2)CC1 (stereo not given) ?
Mdm2 MdmX PPI: 18.4; T cruzi inh: 23.1; CSC inhib: -4.3; SKKanGAS inh: 2.4; Beta apoptosis: -7.6

Results for COc1cccc(CNC(=O)CCCC(=O)NC(C)CCc2ccccc2)c1 (stereo not given) ?
Mdm2 MdmX PPI: -3.0; T cruzi inh: 1.3; CSC inhib: -1.2; SKKanGAS inh: -1.0; Beta apoptosis: -10.2

What do the screens show for `O=C(NNC(=O)C1CCN(S(=O)(=O)c2ccc(Cl)cc2)CC1)c1ccccc1O`?
Mdm2 MdmX PPI: 55.7*; T cruzi inh: -0.9; CSC inhib: 37.1; SKKanGAS inh: 7.6; Beta apoptosis: 0.2; Mdm2 MdmX conf: 59.1*; FLuc counter: 45.8*

Results for Cc1cc(C)n(-c2nc(NCCCN(C)C)c3c4c(sc3n2)CCCC4)n1 ?
Mdm2 MdmX PPI: 54.1*; T cruzi inh: 40.5; CSC inhib: 1.8; SKKanGAS inh: -0.5; Beta apoptosis: 36.0; Mdm2 MdmX conf: 29.6

What do the screens show for `O=C(CN1CCN(CC(=O)Nc2ccccc2Cl)CC1)NCC1(N2CCCCC2)CCCCC1`?
Mdm2 MdmX PPI: 30.9; Beta apoptosis: -4.1

How did O=C(Nc1ccccc1N1CCCCC1)c1ccc([N+](=O)[O-])o1 do in these assays?
Mdm2 MdmX PPI: 29.3

Results for COc1ccccc1NS(=O)(=O)c1cc(NC(=O)c2ccc(Cl)nc2)ccc1N1CCCC1 ?
Mdm2 MdmX PPI: 21.5; CSC inhib: 0.6; Beta apoptosis: 27.9

What do the screens show for `O=[N+]([O-])c1ccc(Nc2ccccc2)c2nonc12`?
Mdm2 MdmX PPI: -0.3; T cruzi inh: 5.9; CSC inhib: -3.6; SKKanGAS inh: 3.9; Beta apoptosis: 13.5

Bioassay records deposited in PubChem by several laboratories.
